Assays:
Norovirus = assay: Antiviral activity against Norovirus infected in human HG23 cells; type: functional; conditions: read-out: ED50 (the source's name)
Summary of the method: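 Norovirus replicon-bearing cells, with inhibition of viral replication reported as ED50 in μM.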

[1] = Cytotoxicity against human HG23 cells up to 320 uM; type: cell-based
[2] = Inhibition of Norovirus recombinant 3CL protease using Edans-EPDFHLQGPEDLAK-Dabcyl as substrate for 30 mins by fluorometry
[3] = Aqueous stability of the compound in DMSO/water after 24 hrs by Mass spectrometry; type: physicochemical
Summary of the method: (§1)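 The bisulfite adduct was placed in water. The species present (intact bisulfite adduct or hydrated aldehyde) were examined after 5 min of exposure and again after 24 h.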

[4] = Stability of the compound in buffer solution at pH 7.4 assessed as formation of aldehyde form of compound within 1 hr; type: physicochemical; conditions: pH 7.4, 1 h
Summary of the method: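 The bisulfite adduct was placed in buffer solution at pH 7.4. Over about one hour, it was followed for dissociation to the free aldehyde and for hydration of that aldehyde.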

[5] = Aqueous stability of the compound assessed as compound hydration in DMSO/water after 5 mins by Mass spectrometry; type: physicochemical; summary of the method: as §1

Structure (SMILES) | EC50 (Norovirus) [nM] | Activity [1] | IC50 [2] [nM] | Stability [3] | Stability [4] | Stability [5]
O=C(N[C@@H](Cc1ccccc1)C(=O)N[C@@H](CC1CCNC1=O)C(O)S(=O)(=O)[O-])OCc1ccccc1.[Na+] (stereo partly specified) | 1100 | Non-toxic | – | – | – | –
CCC[C@H](NC(=O)OCc1ccccc1)C(=O)N[C@H](C=O)CC1CCNC1=O (stereo partly specified) | 2300 | Non-toxic | 6100 | – | – | –
O=C(N[C@@H](CC1CCCCC1)C(=O)N[C@@H](CC1CCNC1=O)C(O)S(=O)(=O)[O-])OCc1ccccc1.[Na+] (stereo partly specified) | 60 | Non-toxic | – | – | – | –
CCCC[C@H](NC(=O)OCc1ccccc1)C(=O)N[C@H](C=O)CC1CCNC1=O (stereo partly specified) | 1200 | Non-toxic | 4500 | – | – | –
CC(C)C[C@H](NC(=O)OCc1ccccc1)C(=O)N[C@@H](CC1CCNC1=O)C(O)S(=O)(=O)[O-].[Na+] (stereo partly specified) | 300 | Non-toxic | – | Stable | Stable | –
CC(C)C[C@H](NC(=O)OCc1ccccc1)C(=O)N[C@H](C=O)CC1CCNC1=O (stereo partly specified) | 200 | Non-toxic | 600 | – | – | Unstable
CCCC[C@H](NC(=O)OCc1ccccc1)C(=O)N[C@@H](CC1CCNC1=O)C(O)S(=O)(=O)[O-].[Na+] (stereo partly specified) | 1300 | Non-toxic | – | – | – | –
CCOC(=O)N[C@@H](C)C(=O)N[C@@H](CC1CCNC1=O)C(O)(C(=O)NC1CC1)S(=O)(=O)[O-].[Na+] (stereo partly specified) | 800 | Non-toxic | 5300 | – | – | –
CC(C)C[C@H](NC(=O)OCCc1ccccc1)C(=O)N[C@@H](CC1CCNC1=O)C(O)S(=O)(=O)[O-].[Na+] (stereo partly specified) | 1000 | Non-toxic | – | – | – | –
CC(C)C[C@H](NC(=O)OCc1cccc(F)c1)C(=O)N[C@@H](CC1CCNC1=O)C(O)S(=O)(=O)[O-].[Na+] (stereo partly specified) | 200 | Non-toxic | – | – | – | –
CC(C)C[C@H](NC(=O)OCCC1CCCCC1)C(=O)N[C@@H](CC1CCNC1=O)C(O)S(=O)(=O)[O-].[Na+] (stereo partly specified) | 300 | Toxic | – | – | – | –
O=C[C@H](CC1CCNC1=O)NC(=O)[C@H](Cc1ccccc1)NC(=O)OCc1ccccc1 (stereo partly specified) | 1800 | Non-toxic | 5100 | – | – | –
CC(C)C[C@H](NC(=O)OCCc1ccccc1)C(=O)N[C@H](C=O)CC1CCNC1=O (stereo partly specified) | 1100 | Non-toxic | 1900 | – | – | –
CC(C)C[C@H](NC(=O)OCc1ccc(F)cc1)C(=O)N[C@@H](CC1CCNC1=O)C(O)S(=O)(=O)[O-].[Na+] (stereo partly specified) | 400 | Non-toxic | – | – | – | –
CC(C)C[C@H](NC(=O)OCc1ccc(F)cc1)C(=O)N[C@H](C=O)CC1CCNC1=O (stereo partly specified) | 500 | Non-toxic | 1800 | – | – | –
CC(C)C[C@H](NC(=O)OCCC1CCCCC1)C(=O)N[C@H](C=O)CC1CCNC1=O (stereo partly specified) | 300 | Toxic | 600 | – | – | –
CC(C)C[C@H](NC(=O)OCc1cccc(F)c1)C(=O)N[C@H](C=O)CC1CCNC1=O (stereo partly specified) | 300 | Non-toxic | 700 | – | – | –
O=C[C@H](CC1CCNC1=O)NC(=O)[C@H](CC1CCCCC1)NC(=O)OCc1ccccc1 (stereo partly specified) | 50 | Non-toxic | 500 | – | – | –
CCC[C@H](NC(=O)OCc1ccccc1)C(=O)N[C@@H](CC1CCNC1=O)C(O)S(=O)(=O)[O-].[Na+] (stereo partly specified) | 1500 | Non-toxic | – | – | – | –

— ChEMBL document CHEMBL2311408, “Inhibition of norovirus 3CL protease by bisulfite adducts of transition state inhibitors” (Bioorg Med Chem Lett, 2013)
